Data as given in ChEMBL document CHEMBL5058577, “EUbOPEN Chemogenomics Library 2 (Multiplex)” (2022).

Tested on: HEK-293T
Assay: Multiplex assay against HEK293T
Type: toxicity, cell-based
Conditions: human
Summary of the method: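 At seeding, live cells were stained with Hoechst33342, BioTracker Green Microtubule Cytoskeleton Dye, MitoTracker Red and Annexin V Alexa Fluor 680. After compound addition they were imaged on a CQ1 microscope at 37°C and 5% CO2, and CellPathfinder machine-learning gating sorted them into Hoechst high-intensity objects or normal cells, with normal cells further split into healthy, pyknosed or fragmented nuclei and pyknosed cells into mitotic or apoptotic. Tubulin, mitochondrial-mass and membrane-permeability phenotypes are given as per cents of cells with healthy nuclei.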

[1] = 12 h, 1 µM, compound concentration 1 uM, replicate 1
[2] = 12 h, 1 µM, compound concentration 1 uM, replicate 2
[3] = 12 h, 10 µM, compound concentration 10 uM, replicate 1
[4] = 12 h, 10 µM, compound concentration 10 uM, replicate 2
[5] = 24 h, 1 µM, compound concentration 1 uM, replicate 1
[6] = 24 h, 1 µM, compound concentration 1 uM, replicate 2
[7] = 24 h, 10 µM, compound concentration 10 uM, replicate 1
[8] = 24 h, 10 µM, compound concentration 10 uM, replicate 2
[9] = 48 h, 1 µM, compound concentration 1 uM, replicate 1
[10] = 48 h, 1 µM, compound concentration 1 uM, replicate 2
[11] = 48 h, 10 µM, compound concentration 10 uM, replicate 1
[12] = 48 h, 10 µM, compound concentration 10 uM, replicate 2

## Cl.Cl.OCCOCCN1CCN(C(c2ccccc2)c2ccc(Cl)cc2)CC1 (centres undefined) [HYDROXYZINE HYDROCHLORIDE]
[1]
  Population Apoptotic (%): 34%
  Population Fragmented Nuclei (%): 7%
  Population Healthy Nuclei (%): 79%
  Population Hoechst High Intensity Objects (%): 6%
  Population Membrane Permeable-Phenotype (%): 0%
  Population Mitochondria Different-Phenotype (%): 48%
  Population Mitotic Cells (%): 66%
  Population Normal (%): 93%
  Population Pyknosed Nuclei (%): 13%
  Population Tubulin-Different-Phenotype (%): 24%
  Total Cell Count: 394
[2]
  Population Apoptotic (%): 70%
  Population Fragmented Nuclei (%): 5%
  Population Healthy Nuclei (%): 84%
  Population Hoechst High Intensity Objects (%): 9%
  Population Mitochondria Different-Phenotype (%): 58%
  Population Mitotic Cells (%): 29%
  Population Normal (%): 90%
  Population Pyknosed Nuclei (%): 9%
  Population Tubulin-Different-Phenotype (%): 28%
  Total Cell Count: 362
[3]
  Population Apoptotic (%): 49%
  Population Fragmented Nuclei (%): 8%
  Population Healthy Nuclei (%): 71%
  Population Hoechst High Intensity Objects (%): 11%
  Population Membrane Permeable-Phenotype (%): 0%
  Population Mitochondria Different-Phenotype (%): 71%
  Population Mitotic Cells (%): 50%
  Population Normal (%): 88%
  Population Pyknosed Nuclei (%): 19%
  Population Tubulin-Different-Phenotype (%): 65%
  Total Cell Count: 354
[4]
  Population Apoptotic (%): 68%
  Population Fragmented Nuclei (%): 6%
  Population Healthy Nuclei (%): 73%
  Population Hoechst High Intensity Objects (%): 19%
  Population Membrane Permeable-Phenotype (%): 1%
  Population Mitochondria Different-Phenotype (%): 83%
  Population Mitotic Cells (%): 31%
  Population Normal (%): 80%
  Population Pyknosed Nuclei (%): 20%
  Population Tubulin-Different-Phenotype (%): 59%
  Total Cell Count: 327
[5]
  Population Apoptotic (%): 22%
  Population Fragmented Nuclei (%): 10%
  Population Healthy Nuclei (%): 78%
  Population Hoechst High Intensity Objects (%): 2%
  Population Membrane Permeable-Phenotype (%): 0%
  Population Mitochondria Different-Phenotype (%): 34%
  Population Mitotic Cells (%): 77%
  Population Normal (%): 97%
  Population Pyknosed Nuclei (%): 11%
  Population Tubulin-Different-Phenotype (%): 22%
  Total Cell Count: 566
[6]
  Population Apoptotic (%): 43%
  Population Fragmented Nuclei (%): 11%
  Population Hoechst High Intensity Objects (%): 13%
  Population Mitochondria Different-Phenotype (%): 41%
  Population Mitotic Cells (%): 56%
  Population Normal (%): 86%
  Population Pyknosed Nuclei (%): 9%
  Population Tubulin-Different-Phenotype (%): 17%
  Total Cell Count: 481
[7]
  Population Apoptotic (%): 29%
  Population Fragmented Nuclei (%): 10%
  Population Healthy Nuclei (%): 74%
  Population Hoechst High Intensity Objects (%): 8%
  Population Membrane Permeable-Phenotype (%): 0%
  Population Mitochondria Different-Phenotype (%): 55%
  Population Mitotic Cells (%): 70%
  Population Normal (%): 91%
  Population Pyknosed Nuclei (%): 15%
  Population Tubulin-Different-Phenotype (%): 49%
  Total Cell Count: 472
[8]
  Population Apoptotic (%): 59%
  Population Fragmented Nuclei (%): 8%
  Population Healthy Nuclei (%): 71%
  Population Hoechst High Intensity Objects (%): 22%
  Population Mitochondria Different-Phenotype (%): 72%
  Population Mitotic Cells (%): 40%
  Population Normal (%): 77%
  Population Pyknosed Nuclei (%): 19%
  Population Tubulin-Different-Phenotype (%): 43%
  Total Cell Count: 383
[9]
  Population Apoptotic (%): 23%
  Population Fragmented Nuclei (%): 14%
  Population Healthy Nuclei (%): 79%
  Population Hoechst High Intensity Objects (%): 1%
  Population Membrane Permeable-Phenotype (%): 1%
  Population Mitochondria Different-Phenotype (%): 19%
  Population Mitotic Cells (%): 76%
  Population Normal (%): 98%
  Population Pyknosed Nuclei (%): 5%
  Population Tubulin-Different-Phenotype (%): 14%
  Total Cell Count: 932
[10]
  Population Apoptotic (%): 46%
  Population Hoechst High Intensity Objects (%): 3%
  Population Membrane Permeable-Phenotype (%): 0%
  Population Mitotic Cells (%): 53%
  Population Normal (%): 96%
  Population Pyknosed Nuclei (%): 6%
  Population Tubulin-Different-Phenotype (%): 12%
  Total Cell Count: 676
[11]
  Population Apoptotic (%): 38%
  Population Fragmented Nuclei (%): 14%
  Population Healthy Nuclei (%): 76%
  Population Hoechst High Intensity Objects (%): 6%
  Population Membrane Permeable-Phenotype (%): 0%
  Population Mitochondria Different-Phenotype (%): 45%
  Population Mitotic Cells (%): 61%
  Population Normal (%): 93%
  Population Pyknosed Nuclei (%): 9%
  Population Tubulin-Different-Phenotype (%): 35%
  Total Cell Count: 627
[12]
  Population Apoptotic (%): 60%
  Population Fragmented Nuclei (%): 15%
  Population Healthy Nuclei (%): 72%
  Population Hoechst High Intensity Objects (%): 16%
  Population Mitochondria Different-Phenotype (%): 53%
  Population Mitotic Cells (%): 40%
  Population Normal (%): 83%
  Population Pyknosed Nuclei (%): 12%
  Total Cell Count: 539

## COc1ccc2[nH]c(I)c(CCNC(C)=O)c2c1 [IODOMELATONIN]
[1]
  Population Apoptotic (%): 42%
  Population Fragmented Nuclei (%): 4%
  Population Healthy Nuclei (%): 80%
  Population Hoechst High Intensity Objects (%): 5%
  Population Membrane Permeable-Phenotype (%): 1%
  Population Mitochondria Different-Phenotype (%): 43%
  Population Mitotic Cells (%): 57%
  Population Normal (%): 94%
  Population Pyknosed Nuclei (%): 14%
  Population Tubulin-Different-Phenotype (%): 35%
  Total Cell Count: 388
[2]
  Population Apoptotic (%): 59%
  Population Fragmented Nuclei (%): 5%
  Population Healthy Nuclei (%): 84%
  Population Hoechst High Intensity Objects (%): 7%
  Population Membrane Permeable-Phenotype (%): 0%
  Population Mitochondria Different-Phenotype (%): 64%
  Population Mitotic Cells (%): 40%
  Population Normal (%): 92%
  Population Pyknosed Nuclei (%): 10%
  Population Tubulin-Different-Phenotype (%): 32%
  Total Cell Count: 400
[3]
  Population Apoptotic (%): 38%
  Population Fragmented Nuclei (%): 11%
  Population Healthy Nuclei (%): 77%
  Population Hoechst High Intensity Objects (%): 8%
  Population Membrane Permeable-Phenotype (%): 0%
  Population Mitochondria Different-Phenotype (%): 52%
  Population Mitotic Cells (%): 61%
  Population Normal (%): 91%
  Population Pyknosed Nuclei (%): 10%
  Population Tubulin-Different-Phenotype (%): 29%
  Total Cell Count: 445
[4]
  Population Apoptotic (%): 46%
  Population Fragmented Nuclei (%): 8%
  Population Hoechst High Intensity Objects (%): 12%
  Population Mitochondria Different-Phenotype (%): 62%
  Population Mitotic Cells (%): 53%
  Population Normal (%): 87%
  Population Pyknosed Nuclei (%): 14%
  Population Tubulin-Different-Phenotype (%): 25%
  Total Cell Count: 316
[5]
  Population Apoptotic (%): 38%
  Population Fragmented Nuclei (%): 8%
  Population Healthy Nuclei (%): 80%
  Population Hoechst High Intensity Objects (%): 3%
  Population Membrane Permeable-Phenotype (%): 1%
  Population Mitochondria Different-Phenotype (%): 24%
  Population Mitotic Cells (%): 61%
  Population Normal (%): 96%
  Population Pyknosed Nuclei (%): 11%
  Population Tubulin-Different-Phenotype (%): 23%
  Total Cell Count: 511
[6]
  Population Apoptotic (%): 44%
  Population Fragmented Nuclei (%): 9%
  Population Healthy Nuclei (%): 78%
  Population Hoechst High Intensity Objects (%): 8%
  Population Membrane Permeable-Phenotype (%): 0%
  Population Mitochondria Different-Phenotype (%): 37%
  Population Mitotic Cells (%): 55%
  Population Normal (%): 91%
  Population Tubulin-Different-Phenotype (%): 14%
  Total Cell Count: 497
[7]
  Population Apoptotic (%): 32%
  Population Fragmented Nuclei (%): 11%
  Population Healthy Nuclei (%): 77%
  Population Hoechst High Intensity Objects (%): 5%
  Population Membrane Permeable-Phenotype (%): 1%
  Population Mitochondria Different-Phenotype (%): 31%
  Population Mitotic Cells (%): 67%
  Population Normal (%): 94%
  Population Pyknosed Nuclei (%): 10%
  Population Tubulin-Different-Phenotype (%): 25%
  Total Cell Count: 568
[8]
  Population Apoptotic (%): 40%
  Population Fragmented Nuclei (%): 5%
  Population Healthy Nuclei (%): 81%
  Population Hoechst High Intensity Objects (%): 9%
  Population Membrane Permeable-Phenotype (%): 0%
  Population Mitochondria Different-Phenotype (%): 48%
  Population Mitotic Cells (%): 59%
  Population Normal (%): 90%
  Population Pyknosed Nuclei (%): 12%
  Population Tubulin-Different-Phenotype (%): 21%
  Total Cell Count: 360
[9]
  Population Apoptotic (%): 26%
  Population Fragmented Nuclei (%): 12%
  Population Healthy Nuclei (%): 79%
  Population Hoechst High Intensity Objects (%): 4%
  Population Membrane Permeable-Phenotype (%): 1%
  Population Mitochondria Different-Phenotype (%): 19%
  Population Mitotic Cells (%): 73%
  Population Normal (%): 95%
  Population Pyknosed Nuclei (%): 7%
  Population Tubulin-Different-Phenotype (%): 16%
  Total Cell Count: 770
[10]
  Population Apoptotic (%): 31%
  Population Hoechst High Intensity Objects (%): 5%
  Population Mitochondria Different-Phenotype (%): 22%
  Population Mitotic Cells (%): 68%
  Population Normal (%): 94%
  Population Pyknosed Nuclei (%): 8%
  Population Tubulin-Different-Phenotype (%): 14%
  Total Cell Count: 622
[11]
  Population Apoptotic (%): 23%
  Population Fragmented Nuclei (%): 16%
  Population Healthy Nuclei (%): 77%
  Population Hoechst High Intensity Objects (%): 1%
  Population Membrane Permeable-Phenotype (%): 1%
  Population Mitochondria Different-Phenotype (%): 16%
  Population Mitotic Cells (%): 76%
  Population Normal (%): 98%
  Population Pyknosed Nuclei (%): 5%
  Population Tubulin-Different-Phenotype (%): 11%
  Total Cell Count: 860
[12]
  Population Apoptotic (%): 25%
  Population Fragmented Nuclei (%): 15%
  Population Healthy Nuclei (%): 75%
  Population Hoechst High Intensity Objects (%): 2%
  Population Membrane Permeable-Phenotype (%): 0%
  Population Mitochondria Different-Phenotype (%): 24%
  Population Mitotic Cells (%): 74%
  Population Normal (%): 97%
  Population Pyknosed Nuclei (%): 9%
  Population Tubulin-Different-Phenotype (%): 16%
  Total Cell Count: 613
